Columns and labels:
ABCC1 (MRP1) [1] = target: T1, ABCC1 (MRP1) (Homo sapiens, UniProt P33527); test: Inhibition of human ABCC1 transfected in MDCK2-MRP1 cells up to 100 uM using calcein-AM as substrate measured after 1 hr by fluorescence assay relative to control; type: cell-based; conditions: probe calcein-AM
In short: (§1)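 MDCK.2 cells transfected with human ABCC1, 20,000/well, attached overnight, washed with HEPES buffer pH 7.4, then 1 h at 37 °C with 0.5 µM calcein-AM, BSA, Pluronic and compounds, in triplicate. PFA-fixed, read at 485/535 nm.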

[2] = target: ATP-dependent translocase ABCB1 (Homo sapiens, UniProt P08183); test: Inhibition of ABCB1 in human KB-V1 cells using calcein-AM as substrate measured after 10 mins by fluorescence assay; type: cell-based
Chain of ATP-dependent translocase ABCB1 (P08183 whole entry): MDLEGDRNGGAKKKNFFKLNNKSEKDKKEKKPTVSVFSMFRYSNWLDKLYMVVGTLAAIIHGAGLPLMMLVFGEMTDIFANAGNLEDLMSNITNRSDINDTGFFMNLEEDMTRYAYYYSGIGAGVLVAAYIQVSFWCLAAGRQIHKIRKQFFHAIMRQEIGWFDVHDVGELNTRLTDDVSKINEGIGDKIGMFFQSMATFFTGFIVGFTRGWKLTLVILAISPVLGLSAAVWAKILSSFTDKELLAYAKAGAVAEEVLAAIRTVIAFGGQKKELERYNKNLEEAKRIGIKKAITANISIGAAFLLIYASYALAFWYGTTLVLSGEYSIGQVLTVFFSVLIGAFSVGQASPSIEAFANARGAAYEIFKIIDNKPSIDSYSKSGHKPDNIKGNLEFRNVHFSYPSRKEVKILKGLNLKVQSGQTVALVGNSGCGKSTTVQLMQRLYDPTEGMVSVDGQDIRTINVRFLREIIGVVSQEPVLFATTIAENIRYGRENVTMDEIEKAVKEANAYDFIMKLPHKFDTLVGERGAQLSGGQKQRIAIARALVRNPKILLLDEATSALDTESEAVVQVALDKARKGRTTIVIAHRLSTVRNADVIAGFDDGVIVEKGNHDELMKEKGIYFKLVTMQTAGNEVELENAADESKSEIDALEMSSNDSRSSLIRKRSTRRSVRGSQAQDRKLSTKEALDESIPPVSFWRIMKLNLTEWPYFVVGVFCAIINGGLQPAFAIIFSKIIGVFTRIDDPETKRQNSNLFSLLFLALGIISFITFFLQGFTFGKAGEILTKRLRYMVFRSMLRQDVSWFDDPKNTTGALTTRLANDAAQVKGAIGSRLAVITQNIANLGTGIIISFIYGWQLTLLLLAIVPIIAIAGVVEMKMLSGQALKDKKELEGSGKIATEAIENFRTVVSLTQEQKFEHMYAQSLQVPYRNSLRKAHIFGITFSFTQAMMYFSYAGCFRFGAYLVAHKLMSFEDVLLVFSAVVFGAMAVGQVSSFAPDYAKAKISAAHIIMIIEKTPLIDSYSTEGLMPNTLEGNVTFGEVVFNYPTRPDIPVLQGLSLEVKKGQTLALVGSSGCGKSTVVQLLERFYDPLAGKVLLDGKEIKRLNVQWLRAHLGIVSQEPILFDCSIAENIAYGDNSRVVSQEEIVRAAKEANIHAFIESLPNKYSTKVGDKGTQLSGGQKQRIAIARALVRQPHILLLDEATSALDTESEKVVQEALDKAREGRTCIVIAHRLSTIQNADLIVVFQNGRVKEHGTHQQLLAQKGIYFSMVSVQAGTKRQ

ABCC1 (MRP1) [3] = target: T1, ABCC1 (MRP1); test: Inhibition of human ABCC1 transfected in MDCK2-MRP1 cells using calcein-AM as substrate measured after 1 hr by fluorescence assay relative to reversan; type: cell-based; conditions: MDCK2-MRP1 cells transfected with human ABCC1, probe calcein-AM, read-out: Imax; in short: as §1
ABCG2 (Homo sapiens) [4] = test: Activation of ABCG2 ATPase activity (unknown origin) expressed in baculovirus infected Sf9 insect cells using ATP as substrate measured after 1 hr by colorimetric assay relative to sulfasalazine; conditions: probe ATP
ABCG2 = target: T2, ABCG2 (Homo sapiens, UniProt Q9UNQ0); test: Inhibition of ABCG2 in topotecan-cultured human MCF7 cells using Hoechst 33342 as substrate measured after 2 hrs by fluorescence assay relative to FTC; type: cell-based; conditions: probe Hoechst 33342, read-out: Imax
T2 sequence (Q9UNQ0 whole entry): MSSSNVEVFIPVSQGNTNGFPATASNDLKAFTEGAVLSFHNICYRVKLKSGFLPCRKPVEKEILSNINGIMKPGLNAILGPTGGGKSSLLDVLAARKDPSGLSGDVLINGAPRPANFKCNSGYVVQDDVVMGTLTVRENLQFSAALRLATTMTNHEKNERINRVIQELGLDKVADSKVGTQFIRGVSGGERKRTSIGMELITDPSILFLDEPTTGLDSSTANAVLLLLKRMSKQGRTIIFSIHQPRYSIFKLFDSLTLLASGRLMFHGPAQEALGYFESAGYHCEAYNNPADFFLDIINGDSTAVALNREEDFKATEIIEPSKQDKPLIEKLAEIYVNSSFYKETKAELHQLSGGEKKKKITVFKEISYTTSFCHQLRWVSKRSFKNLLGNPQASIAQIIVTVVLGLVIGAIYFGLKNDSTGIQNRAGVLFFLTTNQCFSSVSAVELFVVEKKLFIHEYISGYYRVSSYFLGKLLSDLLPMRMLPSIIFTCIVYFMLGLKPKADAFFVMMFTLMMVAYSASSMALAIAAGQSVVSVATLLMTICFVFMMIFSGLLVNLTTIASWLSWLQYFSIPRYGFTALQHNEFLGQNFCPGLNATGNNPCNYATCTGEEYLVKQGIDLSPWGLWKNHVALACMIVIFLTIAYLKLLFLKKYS

[5] = target: Multidrug resistance-associated protein 1 (Homo sapiens, UniProt P33527); test: Inhibition of human ABCC1 transfected in MDCK2-MRP1 cells using calcein-AM as substrate measured after 1 hr by fluorescence assay; type: cell-based
Chain of Multidrug resistance-associated protein 1 (P33527 whole entry): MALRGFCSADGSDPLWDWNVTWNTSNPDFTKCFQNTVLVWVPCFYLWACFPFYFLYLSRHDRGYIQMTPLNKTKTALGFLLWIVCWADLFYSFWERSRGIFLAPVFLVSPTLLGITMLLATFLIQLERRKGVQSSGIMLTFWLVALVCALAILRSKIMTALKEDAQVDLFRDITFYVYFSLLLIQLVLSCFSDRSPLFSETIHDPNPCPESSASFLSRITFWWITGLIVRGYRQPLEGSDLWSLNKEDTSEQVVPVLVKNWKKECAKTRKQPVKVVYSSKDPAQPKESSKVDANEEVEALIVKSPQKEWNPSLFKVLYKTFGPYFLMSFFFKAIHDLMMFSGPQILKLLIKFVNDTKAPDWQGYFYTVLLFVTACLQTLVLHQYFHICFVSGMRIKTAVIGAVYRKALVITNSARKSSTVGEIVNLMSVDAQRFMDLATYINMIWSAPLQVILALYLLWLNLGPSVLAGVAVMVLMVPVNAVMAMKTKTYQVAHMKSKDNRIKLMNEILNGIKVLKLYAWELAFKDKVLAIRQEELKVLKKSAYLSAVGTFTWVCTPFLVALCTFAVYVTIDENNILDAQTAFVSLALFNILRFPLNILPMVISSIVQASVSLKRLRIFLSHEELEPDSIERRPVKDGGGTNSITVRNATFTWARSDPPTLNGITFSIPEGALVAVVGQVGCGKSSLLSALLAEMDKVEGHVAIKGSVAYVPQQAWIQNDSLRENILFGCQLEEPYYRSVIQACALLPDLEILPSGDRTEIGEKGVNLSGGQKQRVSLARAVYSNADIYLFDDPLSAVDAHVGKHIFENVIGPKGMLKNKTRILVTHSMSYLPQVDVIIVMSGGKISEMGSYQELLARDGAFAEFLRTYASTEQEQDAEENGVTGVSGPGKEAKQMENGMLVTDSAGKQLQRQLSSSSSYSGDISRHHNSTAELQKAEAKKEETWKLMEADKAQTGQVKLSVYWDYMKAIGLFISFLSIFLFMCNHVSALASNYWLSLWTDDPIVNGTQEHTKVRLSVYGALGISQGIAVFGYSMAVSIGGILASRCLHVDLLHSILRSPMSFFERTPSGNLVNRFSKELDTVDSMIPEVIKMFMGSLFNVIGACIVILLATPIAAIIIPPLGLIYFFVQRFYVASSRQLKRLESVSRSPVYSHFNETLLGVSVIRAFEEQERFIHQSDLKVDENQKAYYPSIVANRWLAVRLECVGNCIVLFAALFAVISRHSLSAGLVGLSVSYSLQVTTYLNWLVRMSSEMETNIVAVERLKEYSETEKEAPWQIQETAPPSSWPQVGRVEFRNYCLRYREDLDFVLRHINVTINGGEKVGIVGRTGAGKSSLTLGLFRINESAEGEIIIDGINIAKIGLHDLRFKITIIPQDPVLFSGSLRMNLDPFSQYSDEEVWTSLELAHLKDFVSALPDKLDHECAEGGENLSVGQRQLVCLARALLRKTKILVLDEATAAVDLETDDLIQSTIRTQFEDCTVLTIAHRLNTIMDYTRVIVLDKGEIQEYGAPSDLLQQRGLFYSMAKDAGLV
In short: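 MDCK.2 cells transfected with human ABCC1, 20,000/well, attached overnight, washed with HEPES buffer pH 7.4, then 1 h at 37 °C with 0.5 µM calcein-AM, BSA, Pluronic and compounds, in triplicate.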

ABCG2 (Homo sapiens) [6] = test: Inhibition of sulfasalazine-stimulated ABCG2 ATPase activity (unknown origin) expressed in baculovirus infected Sf9 insect cells using ATP as substrate measured after 1 hr by colorimetric assay relative to FTC; conditions: probe ATP, read-out: Imax
ABCB1 = ABCB1 (Homo sapiens, UniProt P08183); test: Inhibition of ABCB1 in human KB-V1 cells using calcein-AM as substrate measured after 10 mins by fluorescence assay relative to tariquidar; type: cell-based; conditions: probe calcein-AM, read-out: Imax
Chain of ABCB1 (P08183 whole entry): as the sequence (P08183 whole entry) above
In short: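 KB-V1 cells kept in 330 nM vinblastine, 20,000/well, attached overnight, washed with HEPES loading buffer pH 7.4, then 10 min at 37 °C with 0.5 µM calcein-AM, BSA, Pluronic F-127 and rising compound concentrations, in triplicate. PFA-fixed, PBS-washed, fluorescence read at 485/535 nm.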

[7] = target: T3, Broad substrate specificity ATP-binding cassette transporter ABCG2 (Homo sapiens, UniProt Q9UNQ0); test: Inhibition of sulfasalazine-stimulated ABCG2 ATPase activity (unknown origin) expressed in baculovirus infected Sf9 insect cells using ATP as substrate measured after 1 hr by colorimetric assay
T3 sequence (Q9UNQ0 whole entry): T2 sequence (Q9UNQ0 whole entry)

[8] = target: T3, Broad substrate specificity ATP-binding cassette transporter ABCG2; test: Inhibition of ABCG2 in topotecan-cultured human MCF7 cells using Hoechst 33342 as substrate measured after 2 hrs by fluorescence assay; type: cell-based
ABCG2 (Homo sapiens) [9] = test: Activation of ABCG2 ATPase activity (unknown origin) expressed in baculovirus infected Sf9 insect cells using ATP as substrate measured after 1 hr by colorimetric assay; conditions: probe ATP
[10] = Cytotoxicity against human MCF7/Topo cells assessed as reduction in cell viability up to 1 uM by crystal violet staining based assay
In short: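 MCF-7/Topo cells kept in 550 nM topotecan, seeded at 1500/well and attached overnight, then exposed to compounds (DMSO 0.1% vehicle; vinblastine 300 nM as reference cytostatic) for varying periods, 8 wells per concentration. Fixed with 2% glutardialdehyde, stained with 0.02% crystal violet, dye redissolved in 70% EtOH, A580 read. Corrected T/C from treated, growth-control and t0 absorbances.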

[11] = Cytotoxicity against human MCF7/Topo cells assessed as reduction in cell viability at 10 uM by crystal violet staining based assay
In short: (§2)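 MCF-7/Topo cells kept in 550 nM topotecan, seeded at 1500 cells/well, attached overnight. Compound added next day (0.1% DMSO vehicle; vinblastine 300 nM positive control), 8 wells per concentration. Long-term kinetic incubation with plates fixed in 2% glutardialdehyde at several time points. Crystal violet stain redissolved in 70% EtOH, A580 read; corrected T/C (%) calculated against t0 absorbance.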

[12] = Cytotoxicity against human MCF7/Topo cells assessed as reduction in cell viability up to 3 uM by crystal violet staining based assay; in short: as §2

T1 sequence (P33527 whole entry): as the sequence (P33527 whole entry) above

| SMILES | inhibition at 1 h (ABCC1 (MRP1) [1]) [%] | IC50 ([2]; kb-v1) | Emax at 1 h (ABCG2 (Homo sapiens) [4]) [%] | Emax at 2 h (ABCG2) [%] | Emax at 10 min, 10 µM (ABCB1) [%] | IC50 [7] [nM] | IC50 [8] [nM] | IC50 ([2]; read-out: IC50) [nM] | further results |
| --- | --- | --- | --- | --- | --- | --- | --- | --- | --- |
| COc1ccc(CCNC(=O)c2cc(=O)c3c(OCc4ccccc4)cccc3o2)cc1OC | ≤ 10 | Not Active |  |  |  |  |  |  |  |
| COc1ccc2[nH]cc(CCNC(=O)c3cc(=O)c4c(OCc5ccc(Br)cc5)cccc4o3)c2c1 |  |  | 0 | 109 | > 11 | 745 | 707 |  | Emax at 1 h, 30 µM (ABCC1 (MRP1) [3]): 15%; IC50 [5]: 3600 nM; Emax at 1 h (ABCG2 (Homo sapiens) [6]): 113% |
| COc1cc2c(cc1OC)CN(CCc1ccc(NC(=O)c3cc(OC)c(OC)cc3NC(=O)c3cnc4ccccc4c3)cc1)CC2 | ≤ 10 |  |  | 72 |  | ≥ 1180 | 6220 | 356 |  |
| COc1ccc(C(=O)N2CCc3c([nH]c4ccccc34)C2c2ccc(Cl)c(Cl)c2)cc1 (stereo not drawn) | ≤ 10 | Not Active | -37 | 111 |  | 226 | 1110 |  | Emax at 1 h (ABCG2 (Homo sapiens) [6]): 141%; EC50 at 1 h (ABCG2 (Homo sapiens) [9]): 134 nM |
| COc1cc2c(cc1OC)CN(CCc1ccc(-n3cc(-c4ccc(C(C)=O)c(NC(=O)c5ccc6ccccc6n5)c4)nn3)cc1)CC2 | ≤ 10 | Not Active |  |  |  |  |  |  |  |
| COCCOCCOCCOc1cc2c(cc1OC)CCN(Cc1ccc(-n3cc(-c4ccc(C(=O)OC)c(NC(=O)c5ccc6ccccc6n5)c4)nn3)cc1)C2 | ≤ 10 |  |  | 85 | ≥ 21 |  | 153 | ≥ 25000 |  |
| COC(=O)c1ccc(-c2cn(-c3ccc(CCN4CCc5cc(OC)c(OC)cc5C4)cc3)nn2)cc1NC(=O)c1ccc2ccccc2n1 | ≤ 10 | Not Active |  |  |  |  |  |  |  |
| COc1cc2c(cc1OC)CN(CCc1ccc(-n3cc(-c4ccc(C(=O)C(C)C)c(NC(=O)c5ccc6ccccc6n5)c4)nn3)cc1)CC2 |  |  |  | 90 | ≥ 24 |  | 295 | ≥ 21800 | Emax at 1 h, 30 µM (ABCC1 (MRP1) [3]): ≥ 14%; IC50 [5]: ≥ 19000 nM |
| COCCOCCOCCOc1cc2c(cc1OC)CCN(CCc1ccc(-n3cc(-c4ccc(C(=O)OC)c(NC(=O)c5ccc6ccccc6n5)c4)nn3)cc1)C2 | ≤ 10 |  |  | 86 | 80 |  | 144 | 1620 |  |
| CCC(=O)c1ccc(-c2cn(-c3ccc(CCN4CCc5cc(OC)c(OC)cc5C4)cc3)nn2)cc1NC(=O)c1ccc2ccccc2n1 | ≤ 10 |  |  |  |  |  |  |  | Activity [10]: Non-Toxic |
| COC(=O)c1ccc(-c2cn(-c3ccc(CCN4CCc5ccccc5C4)cc3)nn2)cc1NC(=O)c1ccc2ccccc2n1 | ≤ 10 |  |  |  | ≥ 11 |  |  | ≥ 38300 |  |
| COc1ccc(/C(C#N)=C/c2ccc(N3CCC(O)CC3)s2)cc1OC |  |  | 99 | 106 | ≥ 53 |  | 3350 | ≥ 65500 | Emax at 1 h, 30 µM (ABCC1 (MRP1) [3]): ≥ 81%; IC50 [5]: ≥ 39800 nM; EC50 at 1 h (ABCG2 (Homo sapiens) [9]): 327 nM |
| COC(=O)c1ccc(-c2cn(-c3ccc(CN4CCc5cc(OC)c(OC)cc5C4)cc3)nn2)cc1NC(=O)c1ccc2ccccc2n1 | ≤ 10 |  |  |  | ≥ 25 |  |  | ≥ 10700 |  |
| COc1ccc2c3c([nH]c2c1)[C@H](CC(C)C)N1C(=O)[C@H](CCC(=O)OC(C)(C)C)NC(=O)[C@@H]1C3 |  |  |  |  | ≥ 11 |  |  |  | Emax at 1 h, 30 µM (ABCC1 (MRP1) [3]): 29%; Activity [11]: Toxic; Activity [12]: Non-Toxic |
| COC(=O)c1ccc(C(=O)Nc2ccc(CCN3CCc4cc(OC)c(OC)cc4C3)cc2)cc1NC(=O)c1ccc2ccccc2n1 | ≤ 10 |  | -27 | 99 | ≥ 14 | 294 | 101 | ≥ 12100 | Emax at 1 h (ABCG2 (Homo sapiens) [6]): 105%; EC50 at 1 h (ABCG2 (Homo sapiens) [9]): 105 nM |
| COc1ccc2c3c([nH]c2c1)[C@H](C=C(C)C)N1C(=O)[C@@H]2CCCN2C(=O)[C@@H]1C3 [FUMITREMORGIN] | ≤ 10 | Not Active | -20 |  |  | 1810 | 1480 |  | EC50 at 1 h (ABCG2 (Homo sapiens) [9]): 412 nM |

From ChEMBL document CHEMBL4680204, “Tariquidar-related triazoles as potent, selective and stable inhibitors of ABCG2 (BCRP)” (Eur J Med Chem, 2020)
